Measured values: ChEMBL document CHEMBL2321795, “Solubility-driven optimization of (pyridin-3-yl) benzoxazinyl-oxazolidinones leading to a promising antibacterial agent” (J Med Chem, 2013)
≈ marks a conversion by molar mass, not a printed value.

Columns and labels:
[1] = biological target: Voltage-gated inwardly rectifying potassium channel KCNH2 (Homo sapiens, UniProt Q12809)
[2] = Cmax in Sprague-Dawley rat at 10 mg/kg, po by LC-MS analysis; format: ADME, organism-based; design: dose 10 mg/kg, route oral; details: in vivo
Outline: (§1)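 Rats were dosed orally or by intravenous injection. For prodrugs, all parameters were based on the active parent antibacterial detected in plasma, and each prodrug dose was also given as an equivalent parent dose. Parameters were Cmax, Tmax, elimination T1/2, AUC from the concentration–time curve, clearance and oral bioavailability F.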

[3] = Aqueous solubility of the compound; details: aqueous (not further specified)
[4] = (§2) AUC in Sprague-Dawley rat at 10 mg/kg, po by LC-MS analysis; format: ADME, organism-based, Plasma; design: dose 10 mg/kg, route oral; details: Sprague-Dawley, plasma
Outline: as §1

[5] = Elimination half life in Sprague-Dawley rat at 10 mg/kg, po by LC-MS analysis; format: ADME, organism-based; design: dose 10 mg/kg, route oral; details: in vivo, read-out: beta t1/2 (converted)
Outline: as §1

[6] = Tmax in Sprague-Dawley rat at 10 mg/kg, po by LC-MS analysis; format: ADME, organism-based; design: dose 10 mg/kg, route oral; details: in vivo
Outline: as §1

[7] = Elimination half life in Sprague-Dawley rat at 10 mg/kg, iv by LC-MS analysis; format: ADME, organism-based; design: dose 10 mg/kg, route intravenous; details: in vivo, read-out: beta t1/2 (converted)
Outline: as §1

[8] = Mean resident time in Staphylococcus aureus systemic infection mouse model at 2.5 to 20 mg/kg, iv; format: ADME, organism-based; design: dose 2.5-20 mg/kg, route intravenous; details: in vivo
Staphylococcus aureus [9] = assay: Antibacterial activity against methicillin-resistant Staphylococcus aureus ATCC 33591 infected in po dosed systemic infection mouse model administered 1 hr post infection measured after 24 hrs; format: functional; details: ATCC 33591, po
Outline: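 Female ICR mice, 23–25 g, made neutropenic with cyclophosphamide ip, 150 mg/kg 4 days and 100 mg/kg 2 days before infection. Infected ip with about 0.5 mL of 10⁶ CFU/mL MRSA. Oral dosing 1 h post-infection at 5, 10, 20 and 40 mg/kg, with linezolid as control. ED₅₀ (dose treating 50% of infections) by Reed–Muench and Hill equation, 24 h after treatment.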

Staphylococcus aureus [10] = assay: Antibacterial activity against methicillin-sensitive Staphylococcus aureus ATCC 19636 infected in iv dosed systemic infection mouse model administered 1 hr post infection measured after 48 hrs; format: functional; details: ATCC 19636, iv
Outline: (§3)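 Female ICR mice weighing 20–22 g, six per group, received 0.5 mL of 10⁷–10⁸ CFU/mL S. aureus intraperitoneally as a lethal systemic challenge. Dosing was oral or intravenous 1 h post-infection at 2.5, 5, 10 and 20 mg/kg, with linezolid as comparator.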

Staphylococcus aureus [11] = assay: Antibacterial activity against methicillin-sensitive Staphylococcus aureus ATCC 19636 infected in po dosed systemic infection mouse model administered 1 hr post infection measured after 48 hrs; format: functional; details: ATCC 19636, po
Outline: as §3

[12] = (§4) Oral bioavailability in Sprague-Dawley rat at 10 mg/kg; format: ADME, organism-based; details: Sprague-Dawley, in vivo
Outline: as §1

[13] = Clearance in Sprague-Dawley rat at 10 mg/kg, iv by LC-MS analysis; format: ADME, organism-based; design: dose 10 mg/kg, route intravenous; details: in vivo
Outline: as §1

[14] = AUC in Sprague-Dawley rat at 10 mg/kg, iv by LC-MS analysis; format: ADME, organism-based; design: dose 10 mg/kg, route intravenous; details: plasma
Outline: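 Rats dosed orally or by intravenous injection. AUC is the area under the plasma concentration–time curve. For the prodrug entries, all PK values were based on the amount of the active parent antibacterial detected, not the administered prodrug.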

hERG (KCNH2) = hERG (KCNH2) (Homo sapiens, UniProt Q12809); assay: Inhibition of human ERG at 30 uM relative to control
Sequence of hERG (KCNH2) (Q12809 whole entry): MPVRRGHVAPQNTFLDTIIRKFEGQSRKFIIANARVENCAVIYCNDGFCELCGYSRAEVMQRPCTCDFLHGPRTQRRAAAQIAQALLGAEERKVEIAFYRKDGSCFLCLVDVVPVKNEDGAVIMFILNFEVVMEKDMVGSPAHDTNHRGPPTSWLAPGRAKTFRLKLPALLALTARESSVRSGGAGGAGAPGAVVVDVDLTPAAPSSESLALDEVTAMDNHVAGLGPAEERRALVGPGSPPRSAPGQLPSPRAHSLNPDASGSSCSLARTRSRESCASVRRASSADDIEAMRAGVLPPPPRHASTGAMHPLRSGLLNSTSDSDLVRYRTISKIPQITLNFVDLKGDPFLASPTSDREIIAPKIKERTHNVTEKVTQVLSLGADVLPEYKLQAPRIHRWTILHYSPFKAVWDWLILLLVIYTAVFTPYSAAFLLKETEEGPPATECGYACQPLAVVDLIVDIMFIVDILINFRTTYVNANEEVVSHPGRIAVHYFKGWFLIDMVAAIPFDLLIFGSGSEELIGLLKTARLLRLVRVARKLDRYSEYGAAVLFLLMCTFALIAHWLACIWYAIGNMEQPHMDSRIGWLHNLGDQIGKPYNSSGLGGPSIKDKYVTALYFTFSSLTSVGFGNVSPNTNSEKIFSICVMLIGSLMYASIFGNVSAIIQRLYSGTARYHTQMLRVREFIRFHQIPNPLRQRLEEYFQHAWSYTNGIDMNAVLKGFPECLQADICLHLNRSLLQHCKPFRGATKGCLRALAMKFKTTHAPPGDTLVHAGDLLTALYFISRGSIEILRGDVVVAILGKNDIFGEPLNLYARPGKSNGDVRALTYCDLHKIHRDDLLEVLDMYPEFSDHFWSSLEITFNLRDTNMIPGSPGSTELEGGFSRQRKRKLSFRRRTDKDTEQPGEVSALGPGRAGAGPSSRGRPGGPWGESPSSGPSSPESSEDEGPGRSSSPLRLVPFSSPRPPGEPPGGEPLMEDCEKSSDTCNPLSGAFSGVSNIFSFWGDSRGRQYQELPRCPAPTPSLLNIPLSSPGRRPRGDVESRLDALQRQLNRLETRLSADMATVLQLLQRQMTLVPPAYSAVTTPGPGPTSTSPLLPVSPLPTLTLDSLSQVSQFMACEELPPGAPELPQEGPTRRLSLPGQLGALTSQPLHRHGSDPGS

Enterococcus faecium = assay: Antibacterial activity against linezolid-resistant Enterococcus faecium after 16 hrs by NCCLS agar dilution method; format: functional
Outline: (§5)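 Agar dilution MIC. Stocks were 320 μg/mL in 50% aqueous DMSO, 2-fold serially diluted in sterile water, then diluted 10-fold into Mueller–Hinton agar to give 16–0.03125 μg/mL final. Organisms were grown in MH broth at 35 °C for 8 h and adjusted to 0.5 McFarland. They were spotted onto drug-containing plates with a multipoint inoculator and incubated at 35 °C for 16 h. Linezolid was the positive control.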

Enterococcus faecalis [15] = assay: Antibacterial activity against linezolid-resistant Enterococcus faecalis after 16 hrs by NCCLS agar dilution method; format: functional
Outline: as §5

[16] = tested on: Staphylococcus epidermidis; assay: Antibacterial activity against linezolid-resistant Staphylococcus epidermidis after 16 hrs by NCCLS agar dilution method; format: functional
Outline: as §5

Staphylococcus aureus [17] = assay: Antibacterial activity against linezolid-resistant Staphylococcus aureus after 16 hrs by NCCLS agar dilution method; format: functional
Outline: as §5

Staphylococcus aureus [18] = assay: Antibacterial activity against Staphylococcus aureus ATCC 29213 after 16 hrs by NCCLS agar dilution method; format: functional; details: ATCC 29213, 16 h
Outline: as §5

Enterococcus faecalis [19] = assay: Antibacterial activity against Enterococcus faecalis after 16 hrs by NCCLS agar dilution method; format: functional
Outline: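 Agar dilution MIC per NCCLS, 6 E. faecalis strains. Stock was 320 μg/mL in 50% water/DMSO, serially 2-fold diluted in sterile water, then 10-fold into Mueller–Hinton agar to give 16–0.03125 μg/mL final. Inocula came from MH broth cultures grown 8 h at 35 °C, adjusted to 0.5 McFarland and spotted by multipoint inoculator. Plates were read after 16 h at 35 °C.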

Streptococcus pneumoniae = assay: Antibacterial activity against penicillin-resistant Streptococcus pneumoniae after 16 hrs by NCCLS agar dilution method; format: functional
Outline: as §5

[20] = tested on: Staphylococcus epidermidis; assay: Antibacterial activity against methicillin-resistant Staphylococcus epidermidis after 16 hrs by NCCLS agar dilution method; format: functional
Outline: as §5

[21] = tested on: Staphylococcus epidermidis; assay: Antibacterial activity against methicillin-sensitive Staphylococcus epidermidis after 16 hrs by NCCLS agar dilution method; format: functional
Outline: as §5

Staphylococcus aureus [22] = assay: Antibacterial activity against methicillin-resistant Staphylococcus aureus after 16 hrs by NCCLS agar dilution method; format: functional
Outline: as §5

Staphylococcus aureus [23] = assay: Antibacterial activity against methicillin-sensitive Staphylococcus aureus after 16 hrs by NCCLS agar dilution method; format: functional
Outline: as §5

Rattus norvegicus [24] = assay: as §4; format: ADME, organism-based; details: in vivo
Outline: as §1

Rattus norvegicus [25] = assay: AUC in Sprague-Dawley rat at 5.6 mg/kg, iv by LC-MS analysis; format: ADME, organism-based, Plasma; design: dose 5.6 mg/kg, route intravenous; details: in vivo
Outline: as §1

Rattus norvegicus [26] = assay: as §2; format: ADME, organism-based, Plasma; design: dose 10 mg/kg, route oral; details: in vivo
Outline: as §1

[27] = Elimination half life in Sprague-Dawley rat at 5.6 mg/kg, iv by LC-MS analysis; format: ADME, organism-based; design: dose 5.6 mg/kg, route intravenous; details: in vivo, read-out: beta t1/2 (converted)
Outline: as §1

Sequence of Voltage-gated inwardly rectifying potassium channel KCNH2 (Q12809 whole entry): as above

Row | SMILES | IC50 [1] [µM] | Cmax [2] [ng/mL] | solubility [3] [mg/mL] | AUC [4] [ng·h/mL] | half-life [5] [h] | Tmax [6] [h] | half-life [7] [h] | bioavailability [12] [%] | clearance [13] [mL/min/kg] | AUC [14] [ng·h/mL] | MIC (Enterococcus faecium) [µg/mL] | MIC (Enterococcus faecalis [15]) [µg/mL] | MIC [16] [µg/mL] | MIC (Staphylococcus aureus [17]) [µg/mL] | MIC (Staphylococcus aureus [18]) [µg/mL] | MIC (Enterococcus faecalis [19]) [µg/mL] | MIC (Streptococcus pneumoniae) [µg/mL] | MIC [20] [µg/mL] | MIC [21] [µg/mL] | MIC (Staphylococcus aureus [22]) [µg/mL] | further results
1 | CC(=O)NC[C@@H]1OC(=O)N2c3ccc(-c4ccc(C#N)nc4)cc3OC[C@@H]12 | 2.78 | – | – | – | – | – | – | – | – | – | – | – | – | – | – | – | – | – | – | – | –
2 | N#Cc1ccc(-c2ccc3c(c2)OC[C@H]2[C@H](COP(=O)([O-])[O-])OC(=O)N32)cn1.[Na+].[Na+] | – | 15.2 | 15 | 81.1 | 3.17 | 1.31 | – | – | – | – | – | – | – | – | – | – | – | – | – | – | –
3 | CN1C[C@@H](c2ccc(-c3ccc4c(c3)OC[C@H]3[C@H](COP(=O)([O-])[O-])OC(=O)N43)cn2)OC1=O.[Na+].[Na+] | – | 524 | 227 | 1660 | 4.61 | 0.44 | 4.88 | 52.5 | 40.3 | 3160 | – | – | – | – | – | – | – | – | – | – | MRT [8]: 1.25 h; ED50 (Staphylococcus aureus [9]): 5 mg/kg; ED50 (Staphylococcus aureus [10]): 14.2 mg/kg; ED50 (Staphylococcus aureus [11]): 6.65 mg/kg
4 | CN1C[C@@H](c2ccc(-c3ccc4c(c3)OC[C@H]3[C@H](COP(=O)(O)O)OC(=O)N43)cn2)OC1=O.N=C(N)NCCC[C@H](N)C(=O)O.N=C(N)NCCC[C@H](N)C(=O)O | – | 170 | – | 523 | 3.88 | 0.38 | 9.43 | 34.8 | 56.2 | 1440 | – | – | – | – | – | – | – | – | – | – | –
5 | C[C@@H](O)C(=O)c1ccc(-c2ccc3c(c2)OC[C@H]2[C@H](CO)OC(=O)N32)cn1 | – | – | – | – | – | – | – | – | – | – | 4 (≈ 10.8 µM) | 4 (≈ 10.8 µM) | 4 (≈ 10.8 µM) | 8 (≈ 21.6 µM) | 0.25 (≈ 0.675 µM) | 1 (≈ 2.7 µM) | 0.25 (≈ 0.675 µM) | 0.125 (≈ 0.338 µM) | 0.125 (≈ 0.338 µM) | 0.125 (≈ 0.338 µM) | inhibition at 30 µM (hERG (KCNH2)): 18.4%; MIC (Staphylococcus aureus [23]): 0.25 µg/mL (≈ 0.675 µM)
6 | O=C1OC(CO)CN1c1ccc(-c2ccc3c(c2)OC[C@H]2[C@H](CO)OC(=O)N32)cn1 (stereo partly drawn) | > 40 | 332 | – | – | 2.25 | 0.38 | – | – | – | – | 4 (≈ 9.68 µM) | 4 (≈ 9.68 µM) | 4 (≈ 9.68 µM) | 8 (≈ 19.4 µM) | 0.5 (≈ 1.21 µM) | 0.5 (≈ 1.21 µM) | 0.5 (≈ 1.21 µM) | 0.5 (≈ 1.21 µM) | 0.25 (≈ 0.605 µM) | 0.5 (≈ 1.21 µM) | MIC (Staphylococcus aureus [23]): 0.5 µg/mL (≈ 1.21 µM); F (Rattus norvegicus [24]): 27.5%; AUC (Rattus norvegicus [25]): 2800 ng·h/mL; AUC (Rattus norvegicus [26]): 1491 ng·h/mL; half-life [27]: 1.08 h
